Assay results gathered from unrelated publications.
Protocols differ between the studies behind these lines.
Target: Phosphatidylinositol 4,5-bisphosphate 3-kinase catalytic subunit beta isoform (PIK3CB, Homo sapiens, UniProt P42338)

Structure (SMILES) | effect on | technique | concentration | remaining binding
CCN1CCN(Cc2ccc(C(=O)Nc3ccc(C)c(Oc4ccc5c(c4)CC(=O)N5)c3)cc2C(F)(F)F)CC1 | binding | competition with immobilised ligand | 1 µM | 100%
CN(c1ccnc(CNc2nc(Nc3ccc4c(c3)CC(=O)N4)ncc2C(F)(F)F)n1)S(C)(=O)=O | cell-free assay | competition with immobilised ligand | 1 µM | 100%
FC(F)(F)Oc1cccc(-c2cnc3ccc(-c4ccncc4)nn23)c1 | cell-free assay | competition with immobilised ligand | 5 µM | 48%
O=C(c1ccc(Nc2nccc(-c3cc4ccccc4s3)n2)cc1)N1CCC(N2CCCC2)CC1 | binding | competition with immobilised ligand | 1 µM | 86%
CNC(=O)[C@@H]1CC[C@@H](n2c(-c3ccc4cnccc4c3)nc3ccc(C(=O)NCc4cccc(C(N)=O)c4)cc32)C1 | binding | competition with immobilised ligand | 1 µM | 100%
O=C(NCc1ncc(C(F)(F)F)cc1Cl)c1ccc2c(c1)C1(CCS(=O)(=O)CC1)[C@H](C1CC1)N2S(=O)(=O)c1ccc(F)cc1 | cell-free assay | competition with immobilised ligand | 1 µM | 68%
C[C@H]1CCN(c2nccc(-c3cnn4ncccc34)n2)C1 | binding |  | 1 µM | 65%
COc1cnc(Nc2cccc(S(N)(=O)=O)c2)nc1N1CCN(c2ccccc2)C(=O)C1 | binding | competition with immobilised ligand | 1 µM | 100%
CCC(=N\O)/C(C)=C/c1ccc(F)cc1 | cell-free assay | competition with immobilised ligand | 1 µM | 99%
c1cnn2ncc(-c3ccnc(N4CCC45COC5)n3)c2c1 | binding |  | 1 µM | 62%
O=C(NCCCN1CCOCC1)c1ccc(Nc2ncc(Cl)c(-c3ccc(Cl)s3)n2)cc1 | binding | competition with immobilised ligand | 1 µM | 99%
C[C@@H](c1ccc(-n2cnc3c(N)ncnc32)cc1)N1CCc2nn(C)c(Cc3ccccc3)c2C1=O | binding | competition with immobilised ligand | 0.1 µM | 99%
CC1CCCN1c1nccc(-c2cnn3ncccc23)n1 (stereo not drawn) | binding |  | 1 µM | 100%
Nc1ncc2c(n1)-c1c([nH]c3ccc(C#CC4CC4)cc13)CCCC2 | binding | competition with immobilised ligand | 1 µM | 100%
N[C@@H]1CCN(c2nccc(-c3cnn4ncccc34)n2)C1 | binding |  | 1 µM | 100%
CNCc1ccccc1-c1csc([C@H](C)Nc2nc(C)nc3cc(OC)c(OC)cc23)c1 | cell-free assay | competition with immobilised ligand | 1 µM | 89%
O=C(c1ccc(Nc2ncc(Cl)c(-c3cc4ccccc4s3)n2)cc1)N1CCC(N2CCCC2)CC1 | binding | competition with immobilised ligand | 1 µM | 100%
O=c1nc(-c2ccccn2)sc2ccccc12 | cell-free assay | competition with immobilised ligand | 1 µM | 100%
O=C(NCC1CCOCC1)c1n[nH]cc1NC(=O)c1c(F)cccc1F | binding | competition with immobilised ligand | 1 µM | 91%
CN(CCCC(F)(F)F)c1nccc(-c2cnn3ncccc23)n1 | binding |  | 1 µM | 100%
Cc1cc(NC(=O)c2cccc(S(F)(F)(F)(F)F)c2)cc(-n2ccn3nc(-c4cccnc4)cc23)c1 | cell-free assay | competition with immobilised ligand | 1 µM | 100%
